Reference: ChEMBL document CHEMBL4837210 (Eur J Med Chem, 2021)

Experiments:
Assay type in all cases: functional
Bacillus subtilis = assay: Antibacterial activity against penicillin-susceptible Bacillus subtilis ATCC 9372 assessed as bacterial growth inhibition incubated for 24 hrs by CLSI protocol based broth microdilution method
Bacillus pumilus = assay: Antibacterial activity against penicillin-susceptible Bacillus pumilus CMCC 63202 assessed as bacterial growth inhibition by broth dilution method; settings: time 24 hrs
Procedure, shortened: (§1)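 Broth microdilution in Mueller Hinton broth. A 0.5 McFarland suspension was diluted tenfold, giving an inoculum of 1.5 × 10⁷ cfu/mL. This was added to 2-fold serial compound dilutions from […]. Plates were incubated aerobically at 37 °C for 24 h. MIC was the lowest concentration with no visible turbidity.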

Staphylococcus aureus [1] = assay: Antibacterial activity against erythromycin-susceptible Staphylococcus aureus ATCC 25923 assessed as bacterial growth inhibition incubated for 24 hrs by CLSI protocol based broth microdilution method
Streptococcus pyogenes [2] = assay: Antibacterial activity against erythromycin-susceptible Streptococcus pyogenes clinical isolate 1 assessed as bacterial growth inhibition incubated for 24 hrs by CLSI protocol based broth microdilution method
Pseudomonas aeruginosa = assay: Antibacterial activity against penicillin-susceptible Pseudomonas aeruginosa ATCC27853 assessed as bacterial growth inhibition incubated for 24 hrs by CLSI protocol based broth microdilution method
Escherichia coli = assay: Antibacterial activity against penicillin-susceptible Escherichia coli ATCC 25922 assessed as inhibition of bacterial growth measured by broth microdilution method; settings: time 24 hrs; procedure, shortened: as §1
Staphylococcus aureus [3] = assay: Antibacterial activity against methicillin-resistant Staphylococcus aureus ATCC 43300 assessed as inhibition of bacterial growth by broth microdilution method; settings: time 24 hrs
Procedure, shortened: (§2)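 Broth microdilution MIC. A 0.5 McFarland suspension was diluted 10-fold and added at 1.5 × 10⁷ cfu/mL to 2-fold dilutions (0.125–64) in Mueller Hinton broth. Incubated aerobically 24 h at 37 °C. MIC was the lowest concentration with no visible turbidity.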

Staphylococcus aureus [4] = assay: Antibacterial activity against penicillin-resistant Staphylococcus aureus assessed as inhibition of bacterial growth measured by broth microdilution method; settings: time 24 hrs; procedure, shortened: as §2
Staphylococcus aureus [5] = assay: Antibacterial activity against Staphylococcus aureus assessed as inhibition of bacterial growth measured by broth microdilution method; settings: time 24 hrs; procedure, shortened: as §1
[6] = test system: Staphylococcus epidermidis; assay: Antibacterial activity against penicillin-resistant Staphylococcus epidermidis assessed as inhibition of bacterial growth measured by broth microdilution method; settings: time 24 hrs
Streptococcus pyogenes [7] = assay: Antibacterial activity against erythromycin-resistant Streptococcus pyogenes 2 assessed as bacterial growth inhibition incubated for 24 hrs by CLSI protocol based broth microdilution method

| Compound | MIC (Bacillus subtilis) [µg/mL] | MIC (Bacillus pumilus) [µg/mL] | MIC (Staphylococcus aureus [1]) [µg/mL] | MIC (Streptococcus pyogenes [2]) [µg/mL] | MIC (Pseudomonas aeruginosa) [µg/mL] | MIC (Escherichia coli) [µg/mL] | MIC (Staphylococcus aureus [3]) [µg/mL] | MIC (Staphylococcus aureus [4]) [µg/mL] | MIC (Staphylococcus aureus [5]) [µg/mL] | MIC [6] [µg/mL] | MIC (Streptococcus pyogenes [7]) [µg/mL] |
| --- | --- | --- | --- | --- | --- | --- | --- | --- | --- | --- | --- |
| CCCCCCCCNc1c2ccccc2[n+](C)c2ccccc12.[Cl-] | 16 | 16 | 8 | 16 | > 64 | > 64 | 16 | 4 | 8 | 16 | 16 |
| COc1ccccc1C#Cc1c2ccccc2[n+](C)c2ccccc12.[I-] | 8 | 2 | 8 | 16 | > 64 | > 64 | 8 | 16 | 4 | 16 | 16 |
| Cc1ccccc1-c1c2ccccc2[n+](C)c2ccccc12.[I-] | 32 | > 64 | 8 | 64 | > 64 | > 64 | > 64 | > 64 | 64 | > 64 | > 64 |
| C[n+]1c2ccccc2c(/C=C/c2ccc(Br)cc2)c2ccccc21.[I-] | 1 | 1 | 0.5 | 0.25 | > 64 | 64 | 2 | 4 | 1 | 2 | 0.5 |
| C[n+]1c2ccccc2c(-c2ccc(OC(F)(F)F)cc2)c2ccccc21.[I-] | 4 | 8 | 0.5 | 1 | > 64 | > 64 | 2 | 64 | 2 | 32 | 4 |
| C[n+]1c2ccccc2c(/C=C/c2ccc(Cl)cc2)c2ccccc21.[I-] | 2 | 1 | 1 | 1 | > 64 | > 64 | 2 | 4 | 2 | 2 | 1 |
| CCCCCCNc1c2ccccc2[n+](C)c2ccccc12.[Cl-] | 64 | 64 | 64 | 32 | > 64 | > 64 | 64 | 64 | 64 | 64 | 32 |
| C[n+]1c2ccccc2c(Nc2ccncn2)c2ccccc21.[Cl-] | 16 | 64 | 16 | > 64 | > 64 | > 64 | 32 | > 64 | 32 | > 64 | > 64 |
| CCOc1ccc(/C=C/c2c3ccccc3[n+](C)c3ccccc23)cc1.[I-] | 2 | 16 | 0.5 | < 0.125 | > 64 | > 64 | 2 | 8 | 1 | 4 | 0.5 |
| Cc1ccc(-c2c3ccccc3[n+](C)c3ccccc23)cc1.[I-] | 4 | 8 | 1 | 4 | > 64 | > 64 | 64 | > 64 | 4 | 64 | 16 |
| Cc1ccc(/C=C/c2c3ccccc3[n+](C)c3ccccc23)cc1.[I-] | 1 | 0.5 | 0.5 | 0.25 | > 64 | 64 | 4 | 8 | 1 | 2 | 0.5 |
| C[n+]1c2ccccc2c(/C=C/c2ccc(F)cc2)c2ccccc21.[I-] | 2 | 2 | 1 | 0.5 | > 64 | > 64 | 8 | 16 | 2 | 8 | 0.5 |
| CCCOc1ccc(C#Cc2c3ccccc3[n+](C)c3ccccc23)cc1.[I-] | 4 | 4 | 4 | 16 | > 64 | > 64 | 4 | 16 | 4 | 8 | 16 |
| C[n+]1c2ccccc2c(-n2cccc2)c2ccccc21.[Cl-] | 64 | 64 | 32 | 16 | > 64 | > 64 | > 64 | 64 | 64 | > 64 | 64 |
| COc1ccccc1/C=C/c1c2ccccc2[n+](C)c2ccccc12.[I-] | 1 | 2 | 0.25 | 0.25 | > 64 | > 64 | 4 | 16 | 1 | 8 | 0.5 |
| C[n+]1c2ccccc2c(/C=C/c2ccccc2)c2ccccc21.[I-] | 1 | 2 | 0.5 | 0.25 | > 64 | > 64 | 4 | 8 | 2 | 8 | 0.5 |
| CCCCc1ccc(C#Cc2c3ccccc3[n+](C)c3ccccc23)cc1.[I-] | 4 | 2 | 4 | 8 | > 64 | > 64 | 4 | 8 | 4 | 8 | 8 |
| C[n+]1c2ccccc2c(-c2cccc([N+](=O)[O-])c2)c2ccccc21.[I-] | 64 | > 64 | 16 | 16 | > 64 | > 64 | 64 | > 64 | 32 | > 64 | 64 |
